What all share (type): physicochemical
Series [1] is described as follows: Glutathione reactivity assessed as thiol reactivity rate constant at 250 uM up to 72 hrs by HPLC-MS or NMR analysis. Also noted: unit not given beside the values. The procedure, abridged: (§1)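 Fragment 250 µM mixed with 5 mM glutathione in PBS pH 7.4 containing 5% acetonitrile, with 100 µM indoprofen as internal standard. For fragments not detectable at 250 µM, levels were reversed (5 mM fragment, 250 µM GSH). Internal-standard-corrected AUCs were fitted by OLS linear regression. k_GSH = k_eff − k_deg, and t1/2 = ln2/k_GSH.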

Series [2] in a line: Stability of the compound assessed as half life for degradation.
Series [3] can be described thus: Glutathione reactivity assessed as half life at 250 uM up to 72 hrs by HPLC-MS or NMR analysis. The conditions noted are these: gsh. The procedure, abridged:
as §1

Where only a bound is given, the exact number is not on record here.

On to `N#Cc1cccnc1`, for which, in series [1], the K turned out to be 0.0176. For the same compound, the half-life in series [2] is greater than 1 h. Also, in series [3], the t1/2 came out at 41 h.
`C#CCn1ccnc1`: the K in series [1] was found to be 0.0144. Further, the half-life in series [2] was greater than 1 h. Moreover, the t1/2 in series [3] worked out at 48 h.
Take `Ic1ncc[nH]1`: the K in series [1] is listed as 0.116. For the same compound, the half-life in series [2] is greater than 1 h. In addition, the t1/2 in series [3] was 6 h.
The matching figures for `N#Cc1cnccn1`: 0.0314, greater than 1 h and 22.5 h.
On to `Brc1cncs1`, for which the K in series [1] was 0.011. In series [2], the half-life was greater than 1 h. The t1/2 in series [3] amounted to 63 h.
For `Ic1ncco1`, the K in series [1] is given as 6.0573. The half-life in series [2] is greater than 1 h.
Turning to `Ic1nccs1`, the K in series [1] was 0.7872. In addition, the half-life in series [2] is greater than 1 h. In addition, the t1/2 in series [3] was 0.9 h.
For `N#Cc1ccncc1` [ISONICOTINONITRILE], the K in series [1] is 0.8837. Also, the half-life in series [2] was greater than 1 h. For the same compound, in series [3], the t1/2 stood at 0.8 h.
